Measured values reported in ChEMBL document CHEMBL4689842, “EUbOPEN Chemogenomics Library wave 1” (2021).

Assays:
Assay type in all cases: toxicity, cell-based
Fibroblast = experiment: Multiplex assay against human fibroblast
Outline: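 Compound was added to live cells that had been stained at seeding with Hoechst33342, BioTracker Green Microtubule Cytoskeleton Dye, MitoTracker Red and Annexin V Alexa Fluor 680, and imaging followed on a CQ1 microscope at 37°C and 5% CO2. CellPathfinder machine-learning gating divided cells into Hoechst high-intensity objects or normal cells, normal cells into healthy, pyknosed or fragmented nuclei, and pyknosed cells into mitotic or apoptotic. Tubulin, mitochondrial-mass and membrane-permeability phenotypes are per cents of healthy-nucleus cells.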

HEK-293T = experiment: Incucyte cell viability with HEK293T; conditions: human, 10 µM, compound concentration 10 uM; further: filed as whole numbers so only -1 and 0 and 1 occur
U2OS = experiment: Incucyte cell viability with U2OS; conditions: human, 10 µM, compound concentration 10 uM; further: filed as whole numbers so only -1 and 0 and 1 occur
[1] = 12 h, 1 µM, compound concentration 1 uM, replicate 1
[2] = 12 h, 1 µM, compound concentration 1 uM, replicate 2
[3] = 12 h, 10 µM, compound concentration 10 uM, replicate 1
[4] = 12 h, 10 µM, compound concentration 10 uM, replicate 2
[5] = 24 h, 1 µM, compound concentration 1 uM, replicate 1
[6] = 24 h, 1 µM, compound concentration 1 uM, replicate 2
[7] = 24 h, 10 µM, compound concentration 10 uM, replicate 1
[8] = 24 h, 10 µM, compound concentration 10 uM, replicate 2
[9] = 0 h, replicate number 1, timepoint 0 hours
[10] = 6 h, replicate number 1, timepoint 6 hours
[11] = 12 h, replicate number 1, timepoint 12 hours
[12] = 18 h, replicate number 1, timepoint 18 hours
[13] = 24 h, replicate number 1, timepoint 24 hours
[14] = 12 h, replicate number 2, timepoint 12 hours

## Cc1ccc(NC(=O)Nc2cc(C(F)(F)F)ccc2F)cc1Nc1ccc2c(c1)NC(=O)/C2=C\c1ccc[nH]1
Fibroblast; [1]
  Population Apoptotic (%): 36%
  Population Fragmented Nuclei (%): 13%
  Population Healthy Nuclei (%): 59%
  Population Hoechst High Intensity Objects (%): 10%
  Population Membrane Permeable-Phenotype (%): 58%
  Population Mitochondria Different-Phenotype (%): 0%
  Population Mitotic Cells (%): 63%
  Population Normal (%): 89%
  Population Pyknosed Nuclei (%): 27%
  Population Tubulin-Different-Phenotype (%): 36%
  Total Cell Count: 178
Fibroblast; [2]
  Population Apoptotic (%): 100%
  Population Fragmented Nuclei (%): 60%
  Population Healthy Nuclei (%): 36%
  Population Hoechst High Intensity Objects (%): 50%
  Population Membrane Permeable-Phenotype (%): 63%
  Population Mitochondria Different-Phenotype (%): 18%
  Population Mitotic Cells (%): 0%
  Population Normal (%): 49%
  Population Pyknosed Nuclei (%): 3%
  Population Tubulin-Different-Phenotype (%): 54%
  Total Cell Count: 61
Fibroblast; [3]
  Population Apoptotic (%): 66%
  Population Fragmented Nuclei (%): 15%
  Population Healthy Nuclei (%): 52%
  Population Hoechst High Intensity Objects (%): 17%
  Population Membrane Permeable-Phenotype (%): 4%
  Population Mitochondria Different-Phenotype (%): 3%
  Population Mitotic Cells (%): 33%
  Population Normal (%): 82%
  Population Pyknosed Nuclei (%): 32%
  Population Tubulin-Different-Phenotype (%): 5%
  Total Cell Count: 210
Fibroblast; [4]
  Population Apoptotic (%): 20%
  Population Fragmented Nuclei (%): 50%
  Population Healthy Nuclei (%): 40%
  Population Hoechst High Intensity Objects (%): 20%
  Population Membrane Permeable-Phenotype (%): 0%
  Population Mitochondria Different-Phenotype (%): 19%
  Population Mitotic Cells (%): 80%
  Population Normal (%): 80%
  Population Pyknosed Nuclei (%): 9%
  Population Tubulin-Different-Phenotype (%): 0%
  Total Cell Count: 65
Fibroblast; [5]
  Population Apoptotic (%): 28%
  Population Fragmented Nuclei (%): 10%
  Population Healthy Nuclei (%): 61%
  Population Hoechst High Intensity Objects (%): 8%
  Population Membrane Permeable-Phenotype (%): 51%
  Population Mitochondria Different-Phenotype (%): 0%
  Population Mitotic Cells (%): 71%
  Population Normal (%): 91%
  Population Pyknosed Nuclei (%): 27%
  Population Tubulin-Different-Phenotype (%): 31%
  Total Cell Count: 179
Fibroblast; [6]
  Population Apoptotic (%): 100%
  Population Fragmented Nuclei (%): 61%
  Population Healthy Nuclei (%): 34%
  Population Hoechst High Intensity Objects (%): 55%
  Population Membrane Permeable-Phenotype (%): 55%
  Population Mitochondria Different-Phenotype (%): 11%
  Population Mitotic Cells (%): 0%
  Population Normal (%): 44%
  Population Pyknosed Nuclei (%): 3%
  Population Tubulin-Different-Phenotype (%): 55%
  Total Cell Count: 59
Fibroblast; [7]
  Population Apoptotic (%): 51%
  Population Fragmented Nuclei (%): 18%
  Population Healthy Nuclei (%): 61%
  Population Hoechst High Intensity Objects (%): 17%
  Population Membrane Permeable-Phenotype (%): 5%
  Population Mitochondria Different-Phenotype (%): 3%
  Population Mitotic Cells (%): 48%
  Population Normal (%): 82%
  Population Pyknosed Nuclei (%): 20%
  Population Tubulin-Different-Phenotype (%): 5%
  Total Cell Count: 237
Fibroblast; [8]
  Population Apoptotic (%): 50%
  Population Fragmented Nuclei (%): 54%
  Population Healthy Nuclei (%): 41%
  Population Hoechst High Intensity Objects (%): 29%
  Population Membrane Permeable-Phenotype (%): 0%
  Population Mitochondria Different-Phenotype (%): 5%
  Population Mitotic Cells (%): 50%
  Population Normal (%): 70%
  Population Pyknosed Nuclei (%): 4%
  Population Tubulin-Different-Phenotype (%): 10%
  Total Cell Count: 65
HEK-293T; [9]
  Growth Rate: 0
HEK-293T; [10]
  Growth Rate: 0
HEK-293T; [11]
  Growth Rate: 0
HEK-293T; [12]
  Growth Rate: 0
HEK-293T; [13]
  Growth Rate: 0
U2OS; [10]
  Growth Rate: 1
U2OS; [11]
  Growth Rate: 0
U2OS; [14]
  Growth Rate: 1
U2OS; [12]
  Growth Rate: 0
U2OS; [13]
  Growth Rate: 0

## CCOc1ccn(-c2ccc(F)cc2)c(=O)c1C(=O)Nc1ccc(Oc2ccnc(N)c2Cl)c(F)c1 [BMS-777607]
Fibroblast; [1]
  Population Apoptotic (%): 77%
  Population Fragmented Nuclei (%): 30%
  Population Healthy Nuclei (%): 58%
  Population Hoechst High Intensity Objects (%): 13%
  Population Membrane Permeable-Phenotype (%): 10%
  Population Mitochondria Different-Phenotype (%): 4%
  Population Mitotic Cells (%): 22%
  Population Normal (%): 86%
  Population Pyknosed Nuclei (%): 10%
  Population Tubulin-Different-Phenotype (%): 22%
  Total Cell Count: 251
Fibroblast; [2]
  Population Apoptotic (%): 100%
  Population Fragmented Nuclei (%): 56%
  Population Healthy Nuclei (%): 39%
  Population Hoechst High Intensity Objects (%): 29%
  Population Membrane Permeable-Phenotype (%): 17%
  Population Mitochondria Different-Phenotype (%): 17%
  Population Mitotic Cells (%): 0%
  Population Normal (%): 70%
  Population Pyknosed Nuclei (%): 3%
  Population Tubulin-Different-Phenotype (%): 47%
  Total Cell Count: 82
Fibroblast; [3]
  Population Apoptotic (%): 86%
  Population Fragmented Nuclei (%): 27%
  Population Healthy Nuclei (%): 60%
  Population Hoechst High Intensity Objects (%): 15%
  Population Membrane Permeable-Phenotype (%): 1%
  Population Mitotic Cells (%): 13%
  Population Normal (%): 84%
  Population Pyknosed Nuclei (%): 12%
  Total Cell Count: 212
Fibroblast; [4]
  Population Apoptotic (%): 80%
  Population Fragmented Nuclei (%): 54%
  Population Healthy Nuclei (%): 36%
  Population Hoechst High Intensity Objects (%): 38%
  Population Membrane Permeable-Phenotype (%): 4%
  Population Mitochondria Different-Phenotype (%): 4%
  Population Mitotic Cells (%): 20%
  Population Normal (%): 61%
  Population Pyknosed Nuclei (%): 8%
  Population Tubulin-Different-Phenotype (%): 0%
  Total Cell Count: 92
Fibroblast; [5]
  Population Apoptotic (%): 85%
  Population Fragmented Nuclei (%): 27%
  Population Healthy Nuclei (%): 62%
  Population Hoechst High Intensity Objects (%): 11%
  Population Membrane Permeable-Phenotype (%): 8%
  Population Mitochondria Different-Phenotype (%): 8%
  Population Mitotic Cells (%): 14%
  Population Normal (%): 88%
  Population Pyknosed Nuclei (%): 10%
  Population Tubulin-Different-Phenotype (%): 19%
  Total Cell Count: 226
Fibroblast; [6]
  Population Apoptotic (%): 50%
  Population Fragmented Nuclei (%): 63%
  Population Healthy Nuclei (%): 32%
  Population Hoechst High Intensity Objects (%): 31%
  Population Membrane Permeable-Phenotype (%): 10%
  Population Mitochondria Different-Phenotype (%): 21%
  Population Mitotic Cells (%): 50%
  Population Normal (%): 68%
  Population Pyknosed Nuclei (%): 3%
  Population Tubulin-Different-Phenotype (%): 31%
  Total Cell Count: 85
Fibroblast; [7]
  Population Apoptotic (%): 80%
  Population Fragmented Nuclei (%): 26%
  Population Healthy Nuclei (%): 62%
  Population Hoechst High Intensity Objects (%): 9%
  Population Membrane Permeable-Phenotype (%): 0%
  Population Mitochondria Different-Phenotype (%): 4%
  Population Mitotic Cells (%): 19%
  Population Normal (%): 90%
  Total Cell Count: 214
Fibroblast; [8]
  Population Apoptotic (%): 50%
  Population Fragmented Nuclei (%): 54%
  Population Healthy Nuclei (%): 35%
  Population Hoechst High Intensity Objects (%): 35%
  Population Membrane Permeable-Phenotype (%): 5%
  Population Mitochondria Different-Phenotype (%): 10%
  Population Mitotic Cells (%): 50%
  Population Normal (%): 64%
  Population Pyknosed Nuclei (%): 10%
  Population Tubulin-Different-Phenotype (%): 0%
  Total Cell Count: 88
HEK-293T; [9]
  Growth Rate: 1
HEK-293T; [10]
  Growth Rate: 0
HEK-293T; [14]
  Growth Rate: 1
HEK-293T; [13]
  Growth Rate: 1
HEK-293T; 24 h, replicate number 2, timepoint 24 hours
  Growth Rate: 0
U2OS; [9]
  Growth Rate: 1
U2OS; 0 h, replicate number 2, timepoint 0 hours
  Growth Rate: 0
U2OS; [10]
  Growth Rate: 0
U2OS; [11]
  Growth Rate: 0
U2OS; [12]
  Growth Rate: 0
U2OS; [13]
  Growth Rate: 0
